Active and inactive are the calls of the source. The calls are words filed in the database; no cut-off is given here.
Legend:
Mus musculus [1] = experiment: Antiinflammatory activity against ovalbumin-induced airway hyperreactivity in BALB/c mouse assessed as reduction in LTB4 and isomers level in lung tissue at 10 mg/kg, po pretreated with compound for 60 mins prior to ovalbumin stimulation on day 0 and 7 and […] by UPLC-MS/MS analysis; assay type: functional, organism-based
Procedure, shortened: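 Mice gavaged with 10 mg/kg 60 min before ovalbumin sensitization on days 0 and 7. Lung tissue taken on […] and LTB4 plus its isomers quantified as pg/mg lung tissue; n = 5 mice; two-tailed unpaired t-test of log data.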

[2] = Drug concentration in plasma of mouse at 10 mg/kg, po within 1 hr; assay type: ADME, organism-based
[3] = Drug degradation in mouse at 10 mg/kg, po; assay type: ADME, organism-based; conditions: in vivo
Procedure, shortened: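 Mice with acute peritonitis dosed orally at 10 mg/kg; plasma compound and metabolite concentrations measured 90 min after administration from extracted chromatograms; n = 8 mice.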

[4] = Drug metabolism in human liver-on-chip assessed as compound oxidization at 12a' or 13' of omega-carboxylic acid incubated for 48 hrs by UPLC-MS/MS anlaysis; assay type: ADME, tissue-based
Procedure, shortened: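 Liver-on-chip built from differentiated HepaRG cells (hepatocyte-like and biliary-like) with a HUVEC endothelial layer. Loaded with compound at 1 μM and incubated 48 h; compound and metabolites quantified from extracted chromatograms; n = 3 independent experiments.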

[5] = Cytotoxicity against human PBMC assessed as reduction in metabolic activity at <=1 uM after 2 to 24 hrs by MTT assay; conditions: time 2-24 hrs
Procedure, shortened: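 PBMC at 2 × 10^6/mL in monocyte medium treated 2 or 24 h at 37 °C, 5% CO2, with 0.1% DMSO vehicle. MTT added for 4 h in the dark, formazan solubilized in SDS/HCl, absorbance read at 570 nm.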

[6] = molecular target: T1, Prostaglandin E synthase (Homo sapiens) (UniProt O14684); experiment: Inhibition of mPGES-1 activity in IL-1beta treated human A549 cells assessed as reduction in PGE2 formation at 10 uM using PGH2 as substrate preincubated for 15 mins followed by substrate addition and measured after 1 min; assay type: cell-based; conditions: time 16.0 min
T1 sequence (whole entry): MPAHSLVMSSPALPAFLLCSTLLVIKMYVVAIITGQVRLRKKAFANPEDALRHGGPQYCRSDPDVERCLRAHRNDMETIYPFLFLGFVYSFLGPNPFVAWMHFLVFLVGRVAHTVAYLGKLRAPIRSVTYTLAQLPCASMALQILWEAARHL

[7] = molecular target: T2, Polyunsaturated fatty acid lipoxygenase ALOX15 (Homo sapiens) (UniProt P16050); experiment: Inhibition of 15-LOX in human PMNL assessed as reduction in 15-LOX product formation at 10 uM treated with AA and A23187 by RP-HPLC method; assay type: tissue-based
T2 sequence (whole entry): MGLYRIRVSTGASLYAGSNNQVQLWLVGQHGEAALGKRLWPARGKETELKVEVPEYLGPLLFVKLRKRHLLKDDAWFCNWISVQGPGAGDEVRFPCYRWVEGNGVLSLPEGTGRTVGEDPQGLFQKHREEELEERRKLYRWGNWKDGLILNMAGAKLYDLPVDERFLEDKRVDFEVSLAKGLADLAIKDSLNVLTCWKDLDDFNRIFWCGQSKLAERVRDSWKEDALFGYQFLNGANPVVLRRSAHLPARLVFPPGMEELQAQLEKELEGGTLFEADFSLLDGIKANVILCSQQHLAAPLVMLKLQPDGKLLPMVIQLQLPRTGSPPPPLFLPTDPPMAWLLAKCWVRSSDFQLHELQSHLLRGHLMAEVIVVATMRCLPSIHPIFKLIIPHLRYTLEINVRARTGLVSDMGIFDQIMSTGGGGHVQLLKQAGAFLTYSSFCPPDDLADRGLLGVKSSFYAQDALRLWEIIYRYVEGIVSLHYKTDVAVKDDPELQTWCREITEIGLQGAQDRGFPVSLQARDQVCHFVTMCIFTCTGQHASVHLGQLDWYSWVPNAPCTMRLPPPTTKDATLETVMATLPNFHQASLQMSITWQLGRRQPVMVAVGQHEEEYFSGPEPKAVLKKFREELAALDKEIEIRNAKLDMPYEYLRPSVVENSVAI

[8] = molecular target: Prostaglandin G/H synthase 1 (Homo sapiens) (UniProt P23219); experiment: Inhibition of COX-1 in human platelets assessed as reduction in 12-HHT formation at 10 uM using arachidonic acid as substrate preincubated for 5 mins followed by substrate addition and measured after 5 mins by RPL-HPLC method; assay type: tissue-based; conditions: Platelet, time 10.0 min
Chain of Prostaglandin G/H synthase 1 (Homo sapiens) (P23219 whole entry): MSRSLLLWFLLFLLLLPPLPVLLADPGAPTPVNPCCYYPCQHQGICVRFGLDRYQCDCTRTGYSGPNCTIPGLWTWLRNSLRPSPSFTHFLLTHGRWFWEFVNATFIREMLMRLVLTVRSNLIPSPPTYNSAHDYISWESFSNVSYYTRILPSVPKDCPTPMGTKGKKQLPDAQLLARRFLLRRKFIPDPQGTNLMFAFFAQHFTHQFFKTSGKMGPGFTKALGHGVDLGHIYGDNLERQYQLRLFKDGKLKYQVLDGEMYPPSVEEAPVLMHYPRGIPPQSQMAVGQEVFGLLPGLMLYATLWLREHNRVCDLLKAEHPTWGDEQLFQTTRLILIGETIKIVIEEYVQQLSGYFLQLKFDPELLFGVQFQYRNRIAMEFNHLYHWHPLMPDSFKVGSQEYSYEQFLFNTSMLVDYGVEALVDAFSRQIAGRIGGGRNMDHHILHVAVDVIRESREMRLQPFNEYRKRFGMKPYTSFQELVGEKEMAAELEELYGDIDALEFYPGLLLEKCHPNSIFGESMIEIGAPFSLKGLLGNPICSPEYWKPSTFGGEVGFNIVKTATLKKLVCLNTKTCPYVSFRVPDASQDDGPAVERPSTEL

[9] = molecular target: T2, Polyunsaturated fatty acid lipoxygenase ALOX15 (Homo sapiens); experiment: Inhibition of 15-LOX in human PMNL assessed as reduction in 15-LOX product formation at 0.03 to 0.2 uM treated with AA and A23187 by RP-HPLC method; assay type: tissue-based; conditions: dose 0.03-0.2 µM
Keratinocyte [10] = experiment: Antiinflammatory activity in cytokine cocktail-induced reconstructed human epidermis model assessed as reduction in IL-8 level at 5 to 25 uM after 4 days by ELISA; assay type: functional, cell-based; conditions: dose 5-25 µM, time 4.0 day
Procedure, shortened: (§1)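 Reconstructed human epidermis exposed to compound and stressed with a cytokine cocktail for 4 days. Readouts: IL-8 in growth medium, H&E morphology, transepidermal water loss, stratum corneum permeability to Lucifer yellow with DAPI nuclear stain, and surface pH. n = 2–3 independent experiments.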

Keratinocyte [11] = experiment: Antiinflammatory activity in cytokine cocktail-induced reconstructed human epidermis model assessed as attenuation of epidermal disorganization at 5 to 25 uM after 4 days by HE staining based assay; assay type: functional, cell-based; conditions: dose 5-25 µM, time 4.0 day; procedure, shortened: as §1
Keratinocyte [12] = experiment: Antiinflammatory activity in cytokine cocktail-induced reconstructed human epidermis model assessed as improved skin barrier functions at 5 to 25 uM after 4 days; assay type: functional, cell-based; conditions: dose 5-25 µM, time 4.0 day; procedure, shortened: as §1
Keratinocyte [13] = experiment: Antiinflammatory activity in cytokine cocktail-induced reconstructed human epidermis model assessed as decrease in pH at 5 to 25 uM after 4 days; assay type: functional, cell-based; conditions: dose 5-25 µM, time 4.0 day; procedure, shortened: as §1
Keratinocyte [14] = experiment: Antiinflammatory activity in cytokine cocktail-induced reconstructed human epidermis model assessed as effect on TSLP expression at 5 to 25 uM after 4 days by ELISA; assay type: functional, cell-based; conditions: dose 5-25 µM, time 4.0 day
Mus musculus [15] = experiment: Antiinflammatory activity in zymosan-induced CD-1 mouse peritonitis model assessed as reduction in LTC4 level at 10 mg/kg, ip preincubated with compound for 30 mins followed by zymosan addition and measured after 30 mins by ELISA; assay type: functional, organism-based; conditions: time 60.0 min
Procedure, shortened: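 Compound 10 mg/kg i.p. in zymosan-induced peritonitis; mice killed 30 min after zymosan injection; exudate LTC4 measured by ELISA; statistics by two-tailed unpaired t-test of log data.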

Mus musculus [16] = experiment: Antiinflammatory activity in zymosan-induced CD-1 mouse peritonitis model assessed as reduction in LTC4 level at 3 mg/kg, po preincubated with compound for 60 mins followed by zymosan addition and measured after 30 mins by ELISA; assay type: functional, organism-based; conditions: time 90.0 min
Procedure, shortened: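 Oral dosing at 3 mg/kg in zymosan-induced peritonitis; mice killed 30 min after zymosan; LTC4 in peritoneal exudate measured by ELISA; two-tailed unpaired t-test of log data.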

Mus musculus [17] = experiment: Antiinflammatory activity in zymosan-induced CD-1 mouse peritonitis model assessed as reduction in 5-LOX product level at 10 mg/kg, po preincubated with compound for 60 mins followed by zymosan addition and measured after 30 mins; assay type: functional, organism-based; conditions: time 90.0 min
Procedure, shortened: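 Oral dosing at 10 mg/kg in zymosan peritonitis; mice killed 30 min after zymosan. Peritoneal exudate lipid mediators and fatty acids profiled by UPLC-MS/MS, with LTC4 measured by ELISA; results expressed as fold change versus vehicle.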

concentration at 1 h [2]: 30 nM
Stabilty [3]: Stable
Drug metabolism [4]: Metabolite_Detected
inhibition [6]: Active
inhibition [7]: inactive
inhibition [8]: inactive
inhibition [9]: inactive
SMILES: C/C(=C\CC/C(C)=C/CC[C@]1(C)CCc2c(C)c(O)c(C)c(C)c2O1)CCC=C(CO)CO
Activity (Mus musculus [1]): Active
Activity [5]: Non-Toxic
Activity (Keratinocyte [10]): Active
Activity (Keratinocyte [11]): Active
Activity (Keratinocyte [12]): Active
Activity (Keratinocyte [13]): Active
Activity (Keratinocyte [14]): inactive
Activity (Mus musculus [15]): Active
Activity (Mus musculus [16]): Active
Activity (Mus musculus [17]): Active
